V1R ag counter = V1a receptor agonism, counter-screen for OXTR agonists; P37288; CHO-V1R cells, Fluo-8 calcium fluorescence, agonist mode; 0% DMSO, 100% 3 nM vasopressin; activation, % at 3 µM; actives 0.25% (n = 320,000);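 active means activation above the mean activation of all tested compounds plus 3 SD, per screening run, cut at about 20% in these data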;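 further: signal is peak over basal fluorescence ratio across a 100 second FLIPR read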
OXTR potentiate = human OXTR potentiation | actives 0.061% (n = 320,000) | AID 2445 | P30559 | activation, % at 3 µM | CHO-OTR cells, Fluo-8 calcium fluorescence, potentiator mode; 0% = oxytocin EC15, 100% = EC100;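 active means activation above that plate's cutoff, the mean activation of tested compounds plus 3 SD, cut at about 6.6% in these data, passing the limit was not always enough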
Target sequence (P30559 whole entry, looked up): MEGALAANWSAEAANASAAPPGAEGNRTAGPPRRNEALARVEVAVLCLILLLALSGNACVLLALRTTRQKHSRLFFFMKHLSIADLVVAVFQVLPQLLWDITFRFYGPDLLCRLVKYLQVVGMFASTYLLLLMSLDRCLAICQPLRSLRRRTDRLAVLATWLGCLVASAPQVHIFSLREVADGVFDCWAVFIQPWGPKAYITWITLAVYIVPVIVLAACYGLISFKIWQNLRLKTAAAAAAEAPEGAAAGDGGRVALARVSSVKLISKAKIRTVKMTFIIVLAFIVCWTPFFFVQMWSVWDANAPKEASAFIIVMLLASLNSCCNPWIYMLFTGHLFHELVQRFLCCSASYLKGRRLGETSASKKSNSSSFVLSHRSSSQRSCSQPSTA
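System: human OTR in CHO cells; Also added: sub-maximal oxytocin, roughly EC15; Timing: compound 6 min at room temperature before oxytocin, 100 s read; Technique: Fluo-8 intracellular calcium fluorescence, ex 470-495, em 515-575 nm; Controls: oxytocin EC15 low and EC100 high; Replication: singlicate.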
TAAR1 antagonist = antagonists of human TAAR1. Q96RJ0. CHO RD-HGA16 TAAR1, Fluo-8 calcium fluorescence, antagonist. inhibition, % at 3 µM. actives 1.5% (n = 360,000);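 active means inhibition above a per-plate cutoff, the mean inhibition of test compounds on that plate plus 3 SD, cut at about 49% in these data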
Target sequence (Q96RJ0 whole entry, looked up): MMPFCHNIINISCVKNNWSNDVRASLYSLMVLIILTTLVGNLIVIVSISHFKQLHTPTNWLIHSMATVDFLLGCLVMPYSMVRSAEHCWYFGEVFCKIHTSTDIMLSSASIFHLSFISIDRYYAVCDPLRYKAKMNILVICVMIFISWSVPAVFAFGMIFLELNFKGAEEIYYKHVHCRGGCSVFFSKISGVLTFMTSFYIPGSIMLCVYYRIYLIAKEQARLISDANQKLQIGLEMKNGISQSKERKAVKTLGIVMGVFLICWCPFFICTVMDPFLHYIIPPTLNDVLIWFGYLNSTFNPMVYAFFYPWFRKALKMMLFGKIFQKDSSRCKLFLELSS
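Test system – hTAAR1-expressing CHO RD-HGA16 cells, Gα16-coupled · Also added – β-PEA at EC80 concentration, post-compound challenge · Compound – 3 µM, single point · Incubation – dye loading 75 min at 37 °C, then 30 min room temperature · Measured by – Fluo-8 intracellular calcium dye fluorescence, real-time kinetic reads · Benchmarks – vehicle and agonist controls · Replicates – singlicate, one well per test compound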
OXTR ag = activates the human oxytocin receptor; P30559; CHO-OTR cells, Fluo-8 calcium fluorescence; normalized: DMSO 0%, oxytocin 100%; activation, % at 3 µM; actives 0.32% (n = 320,000); AID 2435;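 active means activation above the mean of all tested compounds plus 3 SD, cutoff set per screening run, cut at about 20% in these data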;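 further: peak over basal fluorescence ratio from a 100 s FLIPR kinetic read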
TAAR1 agonist = agonists of human TAAR1; activation, % at 3 µM; AID 624467; actives 0.99% (n = 360,000); CHO RD-HGA16 TAAR1, Fluo-8 calcium fluorescence; vehicle wells 0%, saturating PEA agonist 100%;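 active means activation above the mean activation of all test compounds in the run plus 3 SD, cut at about 38% in these data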
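Signal – calcium-sensitive Fluo-8 signal, excitation 470-495, emission 515-575 nm · System – RD-HGA16 (CHO) cells co-expressing Gα16 and hTAAR1 · Incubation – 17-24 h seeding, 75 min 37 °C dye, 30 min RT · Compound dosing – 3 µM single concentration · Repeats – no replicates (n 1)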
TAAR1 nonsel count = nonselective antagonism, TAAR1 counter-screen; shares compounds with TAAR1 antagonist; counterscreen cell line, calcium fluorescence, antagonist mode; inhibition, % at 3 µM; actives 77% (n = 2,400); AID 651780; in the data active means inhibition above about 22%;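 further: CHO-Ga16 host cells stimulated with ATP at an EC80 level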
TAAR1 ant conf = human TAAR1 antagonism, confirmed; TAAR1-expressing cells, fluorescence antagonist read-out; AID 651785; inhibition, % at 3 µM; shares compounds with TAAR1 antagonist; actives 40% (n = 2,400); in the data active means inhibition above about 49%;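 further: CHO-Ga16 host cells challenged with agonist PEA near its EC80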
Ga16 ag counter = nonselective Ga16 agonism, counter-screen; Ga16-expressing cells, calcium fluorescence, agonist counterscreen; AID 651953; activation, % at 3 µM; shares compounds with TAAR1 antagonist; actives 18% (n = 2,400); in the data active means activation above about 12%
TAAR1 ag count = TAAR1 agonism, antagonist counter-screen; hTAAR1 cell line, fluorescence activation, agonist mode; activation, % at 3 µM; actives 2% (n = 2,400); AID 651955; shares compounds with TAAR1 antagonist; in the data active means activation above about 37%;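 further: CHO cells stably expressing TAAR1 with calcium dye readout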
Each line names hits and unclear results; the compound was inactive in the other large screens (follow-up assays come after a bar, where shown). An excerpt weighted towards active compounds, which were near 2.3% of everything screened.

CC1CCN(CC(=O)c2cccs2)CC1	none
CCOC(=O)c1[nH]c2ccc(OC)cc2c1NC(=O)CN1CCc2ccccc2C1	TAAR1 antagonist 60 | TAAR1 nonsel count 23 | TAAR1 ant conf 51 | Ga16 ag counter inactive | TAAR1 ag count inactive
CS(=O)(=O)N1CCN(c2ccc(NC(=O)COc3ccccc3[N+](=O)[O-])cc2)CC1	TAAR1 antagonist 63 | TAAR1 nonsel count 28 | TAAR1 ant conf inactive | Ga16 ag counter 12 | TAAR1 ag count inactive
C[C@]12CCC3c4ccc(O)cc4CCC3C1CC/C2=N\N (stereo partly specified)	none
O=C(COc1cccnc1[N+](=O)[O-])NCCc1ccccc1	none
Cc1ccc(NC(=O)Nc2cccnc2)cc1NC(=O)Nc1cccnc1	TAAR1 antagonist 50 | TAAR1 nonsel count inactive | TAAR1 ant conf inactive | Ga16 ag counter inactive | TAAR1 ag count inactive
COC(=O)c1ccc(CNC(=O)COC(=O)COc2ccc(OC)cc2)cc1	none
CC1CCCN(c2ccc(C(=O)Nc3ccc4c(c3)OCO4)cc2[N+](=O)[O-])C1 (stereo unspecified)	TAAR1 antagonist 70.2 | TAAR1 nonsel count 24.7 | TAAR1 ant conf 72.5 | Ga16 ag counter inactive | TAAR1 ag count inactive
Cc1ccc(NC(=O)NCc2ccco2)cc1[N+](=O)[O-]	none (no result: V1R ag counter, OXTR potentiate, OXTR ag)
COc1ccccc1OCCC(=O)OCC(=O)NCc1ccc(F)cc1	none
CC1(C)c2[nH]c3ccccc3c2C[C@@H]2C(=O)N(c3ccc(F)cc3F)C(=O)N21	TAAR1 antagonist 60.6 | TAAR1 nonsel count 40.4 | TAAR1 ant conf 52.1 | Ga16 ag counter 17.1 | TAAR1 ag count inactive
CCN(CC)C(=O)c1ncn2c1C(=O)N[C@H](C)C2	none (no result: V1R ag counter, OXTR potentiate, OXTR ag)
CCn1c(=NC(=O)c2cccc(N3C(=O)CCC3=O)c2)sc2c(C)ccc(OC)c21	TAAR1 antagonist 60 | TAAR1 nonsel count 30 | TAAR1 ant conf inactive | Ga16 ag counter inactive | TAAR1 ag count inactive
Cc1nc2ccccc2n1CCc1ccccc1	none
Cc1ccc(CC(C(=O)O)C(C)C(=O)Nc2ccc(F)cc2)cc1 (stereo unspecified)	none (no result: V1R ag counter, OXTR potentiate, OXTR ag)
COc1ccc2sc(-c3ccc(S(C)(=O)=O)cc3)c(C(=O)NCCCN3CCCC3=O)c2c1	TAAR1 antagonist 49.0 | TAAR1 nonsel count 31.5 | TAAR1 ant conf inactive | Ga16 ag counter inactive | TAAR1 ag count inactive
CC[C@@]1(C(=O)OC)N[C@H](CN(C)C(=O)c2ccc(C(C)(C)C)cc2)[C@@H]2C(=O)N(Cc3ccccc3)C(=O)[C@@H]21	TAAR1 antagonist 66 | TAAR1 nonsel count 28 | TAAR1 ant conf 51 | Ga16 ag counter inactive | TAAR1 ag count inactive
COc1ccc(Cc2nnc(NC(=O)C3CC(=O)N(c4ccccc4)C3)s2)cc1OC (stereo unspecified)	none
O=c1c2ccc([N+](=O)[O-])cc2ncn1CCOc1cccc(Br)c1	TAAR1 antagonist 71 | TAAR1 nonsel count 30 | TAAR1 ant conf 56 | Ga16 ag counter inactive | TAAR1 ag count inactive
Clc1cccc(-c2nc(NCCCN3CCOCC3)c3ccccc3n2)c1	none
CN1CCN(c2nc3c(c(=O)n(C)c(=O)n3C)n2Cc2cccc3ccccc23)CC1	none
CCOc1ccc(N2CC(C(=O)NCCc3c[nH]c4ccc(C)cc34)CC2=O)cc1 (stereo unspecified)	none
O=c1[nH]c2ccccc2c2cn(-c3ccccc3)nc12	none
C=CC[C@H](CC(=O)N(CCO)Cc1ccccc1)C(=O)N[C@@H](COC(=O)[C@H](CC=C)CC(=O)OC(C)(C)C)Cc1c[nH]c2ccccc12	TAAR1 antagonist 69 | TAAR1 nonsel count 30 | TAAR1 ant conf inactive | Ga16 ag counter inactive | TAAR1 ag count inactive
COc1ccc(C2CC(=O)C(c3ccccc3)=CN2Cc2ccccc2)cc1 (stereo unspecified)	TAAR1 antagonist 58.0 (no result: V1R ag counter, OXTR potentiate, OXTR ag) | TAAR1 nonsel count 28.2 | TAAR1 ant conf inactive | Ga16 ag counter inactive | TAAR1 ag count inactive
Cc1[nH]n(-c2ccccc2)c(=O)c1N=Nc1ccccc1O	none (no result: V1R ag counter, OXTR potentiate, OXTR ag)
COc1ccc(NC(=O)CC2C(=O)N(C)C(=S)N2CCc2ccccc2F)cc1 (stereo unspecified)	TAAR1 antagonist 57.2 | TAAR1 nonsel count 36.6 | TAAR1 ant conf 55.8 | Ga16 ag counter 12.0 | TAAR1 ag count inactive
CC(=O)c1cn(Cc2ccccc2)c(=O)[nH]c1=O	none
COc1ccc(C(=O)OCC(=O)Nc2sccc2C(N)=O)cc1OC	TAAR1 antagonist 64 | TAAR1 nonsel count 30 | TAAR1 ant conf inactive | Ga16 ag counter inactive | TAAR1 ag count inactive
CCOC(=O)c1cc2c(N)c(C(=O)c3cc(C#N)c(SC)nc3C)sc2nc1C	TAAR1 antagonist 68.0 | TAAR1 nonsel count 30.6 | TAAR1 ant conf inactive | Ga16 ag counter inactive | TAAR1 ag count inactive
CCCCCCSc1cccc(-c2nc3ccc(C)cn3c2NCc2ccccc2)c1	TAAR1 antagonist 52 | TAAR1 nonsel count inactive | TAAR1 ant conf inactive | Ga16 ag counter inactive | TAAR1 ag count inactive
COc1ccc(-c2nc(SCC(=O)Nc3nccs3)c(-c3ccc(Cl)cc3)[nH]2)cc1	TAAR1 antagonist 68 | TAAR1 nonsel count 45 | TAAR1 ant conf 59 | Ga16 ag counter inactive | TAAR1 ag count inactive
C=CC[C@@H](Cc1ccc(F)cc1)C(=O)OC[C@@H]1CCCN1C(=O)[C@@H](CC=C)CC(=O)N[C@H](CO)Cc1ccccc1	TAAR1 antagonist 66 | TAAR1 nonsel count 36 | TAAR1 ant conf inactive | Ga16 ag counter inactive | TAAR1 ag count inactive
O=C(COC(=O)c1ccc2c(c1)C(=O)N(CCc1ccccc1)C2=O)Nc1ccc(OC(F)F)cc1	none
Cc1ccccc1CN(C)CC(=O)Nc1cccc(S(=O)(=O)N(C)c2ccccc2)c1	none
CC1(C)c2[nH]c3ccccc3c2C[C@@H]2C(=O)N(Cc3ccc(F)cc3)C(=O)N21	TAAR1 antagonist 67.5 | TAAR1 nonsel count 34.0 | TAAR1 ant conf 49.5 | Ga16 ag counter inactive | TAAR1 ag count inactive
